Legend:
[1] = tested on: Human immunodeficiency virus 1; experiment: Ratio of EC50 for HIV1 NL4-3 harboring I85V mutation in protease encoding region infected in human […] cells to EC50 for HIV1 NL4-3 infected in human MT4 cells; assay type: functional
[2] = tested on: Human immunodeficiency virus; experiment: Antiviral activity against HIV1 LAI infected in human MT2 cells after 7 days by MTT assay; assay type: functional, organism-based; details: Human immunodeficiency virus 1, LAI, MT2, 168 h
[3] = tested on: Human immunodeficiency virus 1; experiment: Antiviral activity against HIV1 NL4-3 harboring L23I/K43I/M46I/I50L/G51A/A71V amino acid substitution in protease encoding region infected in human MT4 cells assessed as inhibition of p24 Gag protein production selected at 1 uM of atazanavir by ELISA; assay type: functional, organism-based; details: Human immunodeficiency virus 1, NL4-3, MT4
Method in brief: (§1)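 HIV-1NL4-3 (500 TCID50s) was passaged in MT-4 cells, starting at 0.01–0.03 µM PI and raising the drug generally two- to threefold as virus propagated. Cell-free passage used day-7 supernatants. Variants were then tested in MT-4 cells (10^5/ml) with 100 TCID50s, with or without drug, at 37°C. Day-7 p24 Gag was read by chemiluminescent immunoassay; EC50 vs drug-free control; triplicate.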

[4] = tested on: Human immunodeficiency virus 1; experiment: Ratio of EC50 for HIV1 NL4-3 harboring L10F mutation in protease encoding region infected in human […] cells to EC50 for HIV1 NL4-3 infected in human MT4 cells; assay type: functional
[5] = tested on: Human immunodeficiency virus 1; experiment: Antiviral activity against HIV1 NL4-3 infected in human MT4 cells assessed as inhibition of p24 gag protein production by ELISA; assay type: functional, organism-based; details: Human immunodeficiency virus 1, NL4-3, MT4
Method in brief: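 MT-4 cells (10^5/ml) were infected with 100 TCID50s of HIV-1 and cultured at 37°C with or without various drug concentrations. On day 7, supernatant p24 Gag was measured by automated chemiluminescent enzyme immunoassay. […] Assays were run in triplicate.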

[6] = Cytotoxicity against human MT2 cells by MTT assay; assay type: cell-based
[7] = tested on: Human immunodeficiency virus 1; experiment: Ratio of EC50 for HIV1 NL4-3 harboring D30N mutation in protease encoding region infected in human […] cells to EC50 for HIV1 NL4-3 infected in human MT4 cells; assay type: functional
[8] = tested on: Human immunodeficiency virus 1; experiment: Antiviral activity against HIV1 NL4-3 harboring I47V mutation in protease encoding region infected in human […] cells assessed as inhibition of p24 Gag protein production by ELISA; assay type: functional, organism-based; details: Human immunodeficiency virus 1, NL4-3
Method in brief: (§2)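 Protease PCR fragments (ApaI/SmaI) were cloned into pHIV-1NLSma, and virions were harvested from transfected 293T cells over 48 h. MT-4 target cells (10^5/ml) were infected with 100 TCID50s, with or without drug, at 37°C. Day-7 supernatant p24 Gag was read by chemiluminescent enzyme immunoassay.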

[9] = tested on: Human immunodeficiency virus 1; experiment: Antiviral activity against HIV1 G harboring L10I/V11I/T12E/I15V/L19I/R41K/M46L/L63P/A71T/V82A/L90M in protease encoding region infected in human PHA-PBC assessed as inhibition of p24 Gag protein production by ELISA; assay type: functional, organism-based; details: Human immunodeficiency virus 1, G
Method in brief: (§3)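 Phytohemagglutinin-stimulated PBMs (10^6/ml) infected with 50 TCID50s of each primary isolate, cultured with or without drug in 10-fold serial dilutions. On day 7, supernatant p24 Gag was measured by automated chemiluminescent enzyme immunoassay. […] Triplicate.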

[10] = tested on: Human immunodeficiency virus 1; experiment: Antiviral activity against HIV1 TM harboring L10I/K14R/R41K/M46L/I54V/L63P/A71V/V82A/L90M/I93L in protease encoding region infected in human PHA-PBC assessed as inhibition of p24 Gag protein production by ELISA; assay type: functional, organism-based; details: Human immunodeficiency virus 1, TM; method in brief: as §3
[11] = tested on: Human immunodeficiency virus 1; experiment: Antiviral activity against HIV1 NL4-3 harboring L10F/L24I/M46I/L63P/A71V/G73S/V82T amino acid substitution in protease encoding region infected in human MT4 cells assessed as inhibition of p24 Gag protein production selected at 5 uM of indinavir by ELISA; assay type: functional, organism-based; details: Human immunodeficiency virus 1, NL4-3, MT4; method in brief: as §1
[12] = tested on: Human immunodeficiency virus 1; experiment: Ratio of EC50 for HIV1 NL4-3 harboring M46I/V82F/I84V amino acid substitution in protease encoding region to EC50 for HIV1 NL4-3; assay type: functional
Method in brief: (§4)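 MT-4 cells (10^5/ml) infected with 100 TCID50s of PI-selected HIV-1NL4-3 variants or the parental strain, with or without serial drug concentrations, at 37°C. Day 7 supernatant p24 Gag measured by chemiluminescent enzyme immunoassay. […] Triplicate. Ratio is variant EC50 over wild-type EC50.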

[13] = tested on: Human immunodeficiency virus 1; experiment: Antiviral activity against HIV1 NL4-3 harboring L10F mutation in protease encoding region infected in human […] cells assessed as inhibition of p24 Gag protein production by ELISA; assay type: functional, organism-based; details: Human immunodeficiency virus 1, NL4-3; method in brief: as §2
[14] = tested on: Human immunodeficiency virus 1; experiment: Ratio of EC50 for HIV1 JSL harboring L10I/L24I/L33F/E35D/M36I/N37S/M46L/I54V/R57K/I62V/L63P/A71V/G73S/82A in protease encoding region to EC50 for HIV1 ERS104pre; assay type: functional
[15] = tested on: Human immunodeficiency virus 1; experiment: Antiviral activity against HIV1 NL4-3 harboring L10F/M46I/I54V/V82A amino acid substitution in protease encoding region infected in human MT4 cells assessed as inhibition of p24 Gag protein production selected at 1 uM of Lopinavir by ELISA; assay type: functional, organism-based; details: Human immunodeficiency virus 1, NL4-3, MT4
Method in brief: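 Cell-free passage used day-7 supernatants. Variants were then tested in MT-4 cells (10^5/ml) with 100 TCID50s, with or without drug, at 37°C. Day-7 p24 Gag was read by chemiluminescent immunoassay; EC50 vs drug-free control; triplicate.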

[16] = tested on: Human immunodeficiency virus 1; experiment: Antiviral activity against HIV1 NL4-3 harboring L10F/D30N/K45I/A71V/T74S amino acid substitution in protease encoding region infected in human MT4 cells assessed as inhibition of p24 Gag protein production selected at 5 uM of nelfinavir by ELISA; assay type: functional, organism-based; details: Human immunodeficiency virus 1, NL4-3, MT4; method in brief: as §1
[17] = tested on: Human immunodeficiency virus 1; experiment: Ratio of EC50 for ritonavir to compound against HIV1 NL4-3 harboring L33F mutation in protease encoding region infected in human […] cells; assay type: functional
[18] = tested on: Human immunodeficiency virus 1; experiment: Ratio of EC50 for HIV1 NL4-3 harboring L10F/L24I/M46I/L63P/A71V/G73S/V82T amino acid substitution in protease encoding region to EC50 for HIV1 NL4-3; assay type: functional; method in brief: as §4
[19] = tested on: Human immunodeficiency virus 1; experiment: Antiviral activity against HIV1 MOKW infected in human PHA-PBC assessed as inhibition of p24 Gag protein production by ELISA; assay type: functional, organism-based; details: Human immunodeficiency virus 1, MOKW; method in brief: as §3
[20] = tested on: Human immunodeficiency virus 1; experiment: Ratio of EC50 for HIV1 C harboring L10I/I15V/K20R/L24I/M36I/M46L/I54V/I62V/L63P/K70Q/V82A/L89M in protease encoding region to EC50 for HIV1 ERS104pre; assay type: functional
[21] = tested on: Human immunodeficiency virus 1; experiment: Ratio of EC50 for HIV1 A harboring L10I/I15V/E35D/N37E/K45R/I54V/L63P/A71V/V82T/L90M/I93L/C95F in protease encoding region to EC50 for HIV1 ERS104pre; assay type: functional
[22] = tested on: Human immunodeficiency virus 1; experiment: Ratio of EC50 for HIV1 NL4-3 harboring L10F/L33F/M46I/I47V/Q58E/V82I/I84V/I85V amino acid substitution in protease encoding region to EC50 for HIV1 NL4-3; assay type: functional; method in brief: as §4

Row | SMILES | EC50 [2] | EC50 [3] | EC50 [5] | CC50 [6] | EC50 [9] | EC50 [10] | EC50 [11] | Ratio EC50 [12] | Ratio EC50 [14] | EC50 [15] | EC50 [16] | Ratio EC50 [18] | EC50 [19] | Ratio EC50 [20] | Ratio EC50 [21] | Ratio EC50 [22] | other results
1 | COc1ccc(S(=O)(=O)N(C[C@@H]2CCC(=O)N2)C[C@@H](O)[C@H](Cc2ccccc2)NC(=O)O[C@@H]2C[C@@H]3CCO[C@@H]3C2)cc1 | 28 nM | 33 nM | 23 nM | > 100000 nM | 28 nM | 26 nM | 47 nM | 3 | 2 | 38 nM | 36 nM | 2 | 26 nM | 1 | 1 | >43 | Ratio EC50 [1]: 1; Ratio EC50 [4]: 1.6; Ratio EC50 [7]: 0.9; EC50 [8]: 37 nM; EC50 [13]: 37 nM; Ratio EC50 [17]: 1
2 | CC(C)CN(C[C@@H](O)[C@H](Cc1ccccc1)NC(=O)O[C@H]1CCOC1)S(=O)(=O)c1ccc(N)cc1 | 33 nM | 180 nM | 28 nM | > 100000 nM | 230 nM | – | 260 nM | 15 | 26 | 320 nM | 78 nM | 9 | 15 nM | 9 | 6 | 8 | –
3 | Cc1c(O)cccc1C(=O)N[C@@H](CSc1ccccc1)[C@H](O)CN1C[C@H]2CCCC[C@H]2C[C@H]1C(=O)NC(C)(C)C | 23 nM | 210 nM | – | – | 230 nM | > 1000 nM | 650 nM | 13 | >63 | 510 nM | > 1000 nM | 36 | 23 nM | 23 | 21 | 1 | –
4 | CC(C)(C)NC(=O)[C@@H]1C[C@@H]2CCCC[C@@H]2CN1C[C@@H](O)[C@H](Cc1ccccc1)NC(=O)[C@H](CC(N)=O)NC(=O)c1ccc2ccccc2n1 | 14 nM | 34 nM | 8 nM | 9900 nM | 27 nM | – | 22 nM | 1 | 36 | 33 nM | 28 nM | 3 | 4 nM | 4 | 11 | 1 | –
5 | CC(C)(C)NC(=O)[C@@H]1CN(Cc2cccnc2)CCN1C[C@@H](O)C[C@@H](Cc1ccccc1)C(=O)N[C@H]1c2ccccc2C[C@H]1O.O | 44 nM | 330 nM | 14 nM | – | 340 nM | > 1000 nM | > 1000 nM | 21 | >48 | > 1000 nM | 270 nM | >71 | 19 nM | >48 | >48 | 3 | –

From ChEMBL document CHEMBL1649117, “GRL-02031, a novel nonpeptidic protease inhibitor (PI) containing a stereochemically defined fused cyclopentanyltetrahydrofuran potent against multi-PI-resistant human immunodeficiency virus type 1 in vitro” (Antimicrob Agents Chemother, 2009)
